Laboratory results: ChEMBL document CHEMBL3244322, “5-O-Alkylated derivatives of 5-hydroxy-2'-deoxyuridine as potential antiviral agents. Anti-herpes activity of 5-propynyloxy-2'-deoxyuridine” (J Med Chem, 1978)
In brackets after ≈: the same amount, converted by molar mass. Activity calls are given as the source filed them. The calls are words filed in the database; no cut-off is given here.

Columns and labels:
Human alphaherpesvirus 1 [1] = assay: Antiviral activity against Herpes simplex virus 1 KOS infected in human skin fibroblasts primed with interferon and superinduced with cyclohexamide and actinomycin D assessed as inhibition of virus-induced cytopathogenicity; assay type: functional; details: Human alphaherpesvirus 1, KOS
Human alphaherpesvirus 1 [2] = assay: Antiviral activity against Herpes simplex virus 1 KOS infected in primary rabbit kidney cells assessed as inhibition of virus-induced cytopathogenicity; assay type: functional; details: Human alphaherpesvirus 1, KOS
[3] = test system: Vesicular stomatitis virus; assay: Antiviral activity against Vesicular stomatitis virus infected in primary rabbit kidney cells assessed as inhibition of virus-induced cytopathogenicity; assay type: functional, organism-based
[4] = Cytotoxicity against mouse L cells assessed as suppression of replication at 10^-3 M; assay type: cell-based; details: l929, 1000 µM
[5] = test system: Vesicular stomatitis virus; assay: Antiviral activity against Vesicular stomatitis virus infected in human skin fibroblasts primed with interferon and superinduced with cyclohexamide and actinomycin D assessed as inhibition of virus-induced cytopathogenicity; assay type: functional, organism-based
[6] = Ratio of I50 for DNA synthesis in primary rabbit kidney cells by [3H]-dT incorporation assay to MIC50 for Herpes simplex virus 1 KOS
Summary of the method: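 DNA synthesis in uninfected PRK cells measured by [3H]-dT incorporation. The concentration giving 50% reduction is set against the concentration giving 50% reduction in herpes virus cytopathogenicity.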

[7] = Cytotoxicity against mouse L cells assessed as suppression of replication; assay type: cell-based; details: l929

Row | SMILES | MIC (Human alphaherpesvirus 1 [1]) [µM] | MIC (Human alphaherpesvirus 1 [2]) [µM] | inhibition [3] | Activity [4] | inhibition [5] | Ratio [6] | Activity [7]
1 | C#CCOc1cn([C@H]2C[C@H](O)[C@@H](CO)O2)c(=O)[nH]c1=O | 3.5 (≈ 0.988 µg/mL) | 2.6 (≈ 0.734 µg/mL) | inactive | Non-toxic | inactive | 150 | 
2 | C=CCOc1cn([C@@H]2O[C@H](CO)[C@@H](O)[C@H]2O)c(=O)[nH]c1=O | > 600 | > 600 | inactive |  | inactive |  | 
3 | O=c1[nH]c(=O)n([C@H]2C[C@H](O)[C@@H](CO)O2)cc1I [IDOXURIDINE] | 0.35 (≈ 0.124 µg/mL) | 1.4 (≈ 0.496 µg/mL) |  |  |  |  | Toxic
4 | Cc1ccc(COc2cn([C@@H]3O[C@H](CO)[C@@H](O)[C@H]3O)c(=O)[nH]c2=O)cc1 | > 600 | > 600 | inactive |  | inactive |  | 
5 | Nc1ncnc2c1ncn2[C@@H]1O[C@H](CO)[C@@H](O)[C@@H]1O [VIDARABINE] | 3.5 (≈ 0.935 µg/mL) | 14 (≈ 3.74 µg/mL) |  |  |  |  | 
6 | O=c1[nH]c(=O)n([C@H]2C[C@H](O)[C@@H](CO)O2)cc1OCc1ccccc1 | > 450 | > 120 | inactive |  | inactive |  | 
7 | O=c1[nH]c(=O)n([C@@H]2O[C@H](CO)[C@@H](O)[C@H]2O)cc1OCc1ccccc1 | > 600 | > 600 | inactive |  | inactive |  | 
8 | O=c1[nH]c(=O)n([C@@H]2O[C@H](CO)[C@@H](O)[C@H]2O)cc1OCc1ccc([N+](=O)[O-])cc1 | > 600 | > 600 | inactive |  | inactive |  | 
9 | NC(=O)COc1cn([C@@H]2O[C@H](CO)[C@@H](O)[C@H]2O)c(=O)[nH]c1=O | > 600 | > 600 | inactive |  | inactive |  | 
10 | O=c1[nH]c(=O)n([C@H]2C[C@H](O)[C@@H](CO)O2)cc1O | 3.5 (≈ 0.855 µg/mL) | 16 (≈ 3.91 µg/mL) |  |  |  |  | 
11 | C=CCOc1cn([C@H]2C[C@H](O)[C@@H](CO)O2)c(=O)[nH]c1=O | 140 (≈ 39.8 µg/mL) | 14 (≈ 3.98 µg/mL) | inactive |  | inactive |  | 
12 | O=C(O)COc1cn([C@H]2C[C@H](O)[C@@H](CO)O2)c(=O)[nH]c1=O |  | > 600 | inactive |  | inactive |  | 
13 | NC(=O)COc1cn([C@H]2C[C@H](O)[C@@H](CO)O2)c(=O)[nH]c1=O | 260 (≈ 78.3 µg/mL) | 140 (≈ 42.2 µg/mL) | inactive |  | inactive |  | 
14 | O=c1[nH]c(=O)n([C@H]2C[C@H](O)[C@@H](CO)O2)cc1OCc1ccc([N+](=O)[O-])cc1 | > 520 | > 260 | inactive |  | inactive |  | 
